Laboratory results reported in ChEMBL document CHEMBL3244318, “Prostaglandins and congeners. 14. Synthesis and bronchodilator activity of dl-16,16-trimethyleneprostaglandins” (1977).
Calls of active or inactive are those of the source. The calls are words filed in the database; no cut-off is given here.

Columns and labels:
Cavia porcellus [1] = experiment: Bronchodilatory activity in iv dosed Hartley guinea pig assessed as inhibition of histamine-induced constriction compound of total 3 to 4 doses at 15 mins interval starting first dose 2 mins post challenge; format: functional
Procedure, shortened: (§1)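 Ventilated, curarized guinea pigs received repeated 12-s IV spasmogen injections every 5 min, tuned to a 20-50 cm water rise in tracheal pressure. Three or four logarithmically spaced IV doses were given over 1 min, at 15-min intervals, with at least four animals per spasmogen. ED50 is the dose giving -50% spasm variation, taken from a semilog regression. When -50% was not reached, ED50 is reported as greater than the top dose.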

Cavia porcellus [2] = experiment: Bronchodilatory activity in iv dosed Hartley guinea pig assessed as inhibition of serotonin-induced constriction compound of total 3 to 4 doses at 15 mins interval starting first dose 2 mins post challenge; format: functional; procedure, shortened: as §1
Cavia porcellus [3] = experiment: Bronchodilatory activity in iv dosed Hartley guinea pig assessed as inhibition of acetylcholine-induced constriction at 3.2 mg/kg, iv of total 3 to 4 doses at 15 mins interval starting 2 mins post challenge; format: functional
Procedure, shortened: (§2)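 Artificially ventilated, curarized guinea pigs. Spasmogen was given IV in 12-s injections every 5 min, adjusted to raise tracheal pressure by 20-50 cm water. After three similar control spasms, drug was infused IV over 1 min. Sodium salts were given in water and esters in 10% aqueous ethanol. Read-out was % variation of spasm amplitude versus control, in at least four animals per spasmogen.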

Cavia porcellus [4] = experiment: Bronchodilatory activity in iv dosed Hartley guinea pig assessed as inhibition of acetylcholine-induced constriction compound of total 3 to 4 doses at 15 mins interval starting first dose 2 mins post challenge; format: functional; procedure, shortened: as §1
Canis familiaris = experiment: Bronchodilatory activity in anesthetized dog assessed as inhibition of pilocarpine-induced bronchospasms compound administered through aerosol 15 mins post challenge measured up to 1 hr; format: functional, organism-based; conditions: Canis lupus familiaris
Cavia porcellus [5] = experiment: Bronchodilatory activity in iv dosed Hartley guinea pig assessed as inhibition of histamine-induced constriction at 3.2 mg/kg, iv of total 3 to 4 doses at 15 mins interval starting 2 mins post challenge; format: functional; procedure, shortened: as §2
Cavia porcellus [6] = experiment: Bronchodilatory activity in iv dosed Hartley guinea pig assessed as inhibition of serotonin-induced constriction at 3.2 mg/kg, iv of total 3 to 4 doses at 15 mins interval starting 2 mins post challenge; format: functional; procedure, shortened: as §2
[7] = Cavia porcellus, Hartley, iv, read-out: ED50

For `CCCCC1([C@H](O)/C=C/C2CCC(=O)[C@@H]2CCCCSCC(=O)O)CCC1` (mixture of isomers), the ED50 (Cavia porcellus [1]; [7]) was 91.2 µg/kg, the ED50 (Cavia porcellus [2]) was 171 µg/kg and the inhibition in vivo at 3.2 mg/kg (Cavia porcellus [3]) was less than 50%.
`CCCCC1([C@H](O)/C=C/C2[C@H](O)CC(=O)[C@@H]2C/C=C\CCCC(=O)O)CCC1` (mixture of isomers) gave an ED50 (Cavia porcellus [1]; [7]) of 1.54 µg/kg, an ED50 (Cavia porcellus [4]; [7]) of 1.06 µg/kg and an ED50 (Cavia porcellus [2]) of 2.51 µg/kg.
In the case of `CCCCC1([C@H](O)/C=C/C2CCC(=O)[C@@H]2C/C=C\CCCC(=O)O)CCC1` (mixture of isomers), the ED50 (Cavia porcellus [1]; [7]) is reported as 2.2 µg/kg, the ED50 (Cavia porcellus [4]; [7]) is reported as 24.2 µg/kg and the ED50 (Cavia porcellus [2]) is reported as 7.67 µg/kg.
`CCCCC1([C@@H](O)/C=C/C2CCC(=O)[C@@H]2CCCCCCC(=O)O)CCC1` (mixture of isomers) was tested, and the ED50 (Cavia porcellus [1]; [7]) was 13.9 µg/kg, the ED50 (Cavia porcellus [2]) was 20.3 µg/kg and the inhibition in vivo at 3.2 mg/kg (Cavia porcellus [3]) was less than 50%.
`CCCCC1([C@@H](O)/C=C/C2[C@H](O)CC(=O)[C@@H]2CCCCCCC(=O)O)CCC1` (mixture of isomers) was tested, and the inhibition (Canis familiaris) was “Active”, the ED50 (Cavia porcellus [1]; [7]) was 17 µg/kg and the ED50 (Cavia porcellus [4]; [7]) was 30 µg/kg. It also gave an ED50 (Cavia porcellus [2]) of 43.9 µg/kg.
`CCCCC1([C@@H](O)/C=C/C2CCC(=O)[C@@H]2C/C=C\CCCC(=O)O)CCC1` (mixture of isomers) showed an inhibition in vivo at 3.2 mg/kg (Cavia porcellus [5]) of less than 50% and an inhibition in vivo at 3.2 mg/kg (Cavia porcellus [3]) of less than 50%.
`CCCCC1([C@H](O)/C=C/C2CCC(=O)[C@@H]2CCCCCCCCC(=O)O)CCC1` (mixture of isomers) gave an inhibition in vivo at 3.2 mg/kg (Cavia porcellus [6]) of less than 50%, an inhibition in vivo at 3.2 mg/kg (Cavia porcellus [5]) of less than 50% and an inhibition in vivo at 3.2 mg/kg (Cavia porcellus [3]) of less than 50%.
Work on `CCCCC1([C@@H](O)/C=C/C2CCC(=O)[C@@H]2CCCCC(C)(C)CC(=O)OCC)CCC1` (mixture of isomers) yielded an inhibition in vivo at 3.2 mg/kg (Cavia porcellus [6]) of less than 50%, an inhibition in vivo at 3.2 mg/kg (Cavia porcellus [5]) of less than 50% and an inhibition in vivo at 3.2 mg/kg (Cavia porcellus [3]) of less than 50%.
`CCCCC1([C@H](O)/C=C/C2CCC(=O)[C@@H]2CCCCSCC(=O)OCC)CCC1` (mixture of isomers) was tested, and the ED50 (Cavia porcellus [1]; [7]) was 30 µg/kg, the ED50 (Cavia porcellus [4]; [7]) was 909 µg/kg and the ED50 (Cavia porcellus [2]) was 300 µg/kg.
Work on `CCCCC1([C@H](O)/C=C/C2CCC(=O)[C@@H]2CCCCCCCC(=O)OCC)CCC1` (mixture of isomers) yielded an inhibition in vivo at 3.2 mg/kg (Cavia porcellus [6]) of less than 50%, an inhibition in vivo at 3.2 mg/kg (Cavia porcellus [5]) of less than 50% and an inhibition in vivo at 3.2 mg/kg (Cavia porcellus [3]) of less than 50%.
`CCCC1([C@H](O)/C=C/C2[C@H](O)CC(=O)[C@@H]2C/C=C\CCCC(=O)O)CCC1` (mixture of isomers) was tested, and the ED50 (Cavia porcellus [1]) was 0.0979 µg/kg, the ED50 (Cavia porcellus [4]; [7]) was 3 µg/kg and the ED50 (Cavia porcellus [2]) was 3 µg/kg.
With `CCCCC1([C@@H](O)/C=C/C2CCC(=O)[C@@H]2CCCCCCCC(=O)OCC)CCC1` (mixture of isomers) the inhibition in vivo at 3.2 mg/kg (Cavia porcellus [6]) was less than 50%, the inhibition in vivo at 3.2 mg/kg (Cavia porcellus [5]) was less than 50% and the inhibition in vivo at 3.2 mg/kg (Cavia porcellus [3]) was less than 50%.
`CCCCC1([C@H](O)/C=C/C2CCC(=O)[C@@H]2CCCCC(C)(C)CC(=O)O)CCC1` (mixture of isomers) gave an inhibition in vivo at 3.2 mg/kg (Cavia porcellus [6]) of less than 50%, an inhibition in vivo at 3.2 mg/kg (Cavia porcellus [5]) of less than 50% and an inhibition in vivo at 3.2 mg/kg (Cavia porcellus [3]) of less than 50%.
Molecule `CCCCC1([C@H](O)/C=C/C2CCC(=O)[C@@H]2CCCCCCC(=O)OCC)CCC1` (mixture of isomers) has an ED50 (Cavia porcellus [1]; [7]) of 15.1 µg/kg and an ED50 (Cavia porcellus [2]) of 409 µg/kg.
`CCCCC1([C@H](O)/C=C/C2CCC(=O)[C@@H]2CCCCCC(=O)OCC)CCC1` (mixture of isomers) was tested, and the inhibition in vivo at 3.2 mg/kg (Cavia porcellus [6]) was less than 50%, the inhibition in vivo at 3.2 mg/kg (Cavia porcellus [5]) was less than 50% and the inhibition in vivo at 3.2 mg/kg (Cavia porcellus [3]) was less than 50%.
With `CCCCC1([C@@H](O)/C=C/C2CCC(=O)[C@@H]2C/C=C\CCCC(=O)OCC)CCC1` (mixture of isomers) the inhibition in vivo at 3.2 mg/kg (Cavia porcellus [6]) was less than 50%, the inhibition in vivo at 3.2 mg/kg (Cavia porcellus [5]) was less than 50% and the inhibition in vivo at 3.2 mg/kg (Cavia porcellus [3]) was less than 50%.
With `CCCCC1([C@@H](O)/C=C/C2CCC(=O)[C@@H]2CCCCSCC(=O)O)CCC1` (mixture of isomers) the inhibition in vivo at 3.2 mg/kg (Cavia porcellus [6]) was less than 50%, the ED50 (Cavia porcellus [1]; [7]) was 606 µg/kg and the inhibition in vivo at 3.2 mg/kg (Cavia porcellus [3]) was less than 50%.
Work on `CCCCC1([C@@H](O)/C=C/C2[C@H](O)CC(=O)[C@@H]2C/C=C\CCCC(=O)O)CCC1` (mixture of isomers) yielded an ED50 (Cavia porcellus [1]; [7]) of 48.4 µg/kg, an ED50 (Cavia porcellus [4]; [7]) of 32 µg/kg and an ED50 (Cavia porcellus [2]) of 305 µg/kg.
`CCCCC1([C@H](O)/C=C/C2CCC(=O)[C@@H]2CCCCCCCC(=O)O)CCC1` (mixture of isomers) gave an inhibition in vivo at 3.2 mg/kg (Cavia porcellus [6]) of less than 50%, an inhibition in vivo at 3.2 mg/kg (Cavia porcellus [5]) of less than 50% and an inhibition in vivo at 3.2 mg/kg (Cavia porcellus [3]) of less than 50%.
`CCCC1([C@@H](O)/C=C/C2[C@H](O)CC(=O)[C@@H]2C/C=C\CCCC(=O)O)CCC1` (mixture of isomers) gave an ED50 (Cavia porcellus [1]; [7]) of 46.7 µg/kg, an ED50 (Cavia porcellus [2]) of 265 µg/kg and an inhibition in vivo at 3.2 mg/kg (Cavia porcellus [3]) of less than 50%.
Molecule `CCCCC1([C@H](O)/C=C/C2CCC(=O)[C@@H]2C/C=C\CCCC(=O)OCC)CCC1` (mixture of isomers) has an ED50 (Cavia porcellus [1]; [7]) of 221 µg/kg and an ED50 (Cavia porcellus [2]) of 135 µg/kg.
Work on `CCCCC1([C@@H](O)/C=C/C2CCC(=O)[C@@H]2CCCCCCCCC(=O)O)CCC1` (mixture of isomers) yielded an inhibition in vivo at 3.2 mg/kg (Cavia porcellus [6]) of less than 50%, an inhibition in vivo at 3.2 mg/kg (Cavia porcellus [5]) of less than 50% and an inhibition in vivo at 3.2 mg/kg (Cavia porcellus [3]) of less than 50%.
`CCCCC1([C@@H](O)/C=C/C2CCC(=O)[C@@H]2CCCCCCCC(=O)O)CCC1` (mixture of isomers) showed an inhibition in vivo at 3.2 mg/kg (Cavia porcellus [6]) of less than 50%, an inhibition in vivo at 3.2 mg/kg (Cavia porcellus [5]) of less than 50% and an inhibition in vivo at 3.2 mg/kg (Cavia porcellus [3]) of less than 50%.
In the case of `CCCCC1([C@@H](O)/C=C/C2CCC(=O)[C@@H]2CCCCC(C)(C)CC(=O)O)CCC1` (mixture of isomers), the inhibition in vivo at 3.2 mg/kg (Cavia porcellus [6]) is reported as less than 50%, the inhibition in vivo at 3.2 mg/kg (Cavia porcellus [5]) is reported as less than 50% and the inhibition in vivo at 3.2 mg/kg (Cavia porcellus [3]) is reported as less than 50%.
With `CCCCC1([C@H](O)/C=C/C2CCC(=O)[C@@H]2CCCCC(C)(C)CC(=O)OCC)CCC1` (mixture of isomers) the inhibition in vivo at 3.2 mg/kg (Cavia porcellus [6]) was less than 50%, the inhibition in vivo at 3.2 mg/kg (Cavia porcellus [5]) was less than 50% and the inhibition in vivo at 3.2 mg/kg (Cavia porcellus [3]) was less than 50%.
For `CCCCC1([C@H](O)/C=C/C2[C@H](O)CC(=O)[C@@H]2CCCCCCC(=O)O)CCC1` (mixture of isomers), the inhibition (Canis familiaris) was “Active”, the ED50 (Cavia porcellus [1]) was 0.555 µg/kg and the ED50 (Cavia porcellus [4]; [7]) was 1.45 µg/kg. For the same molecule, the ED50 (Cavia porcellus [2]) was 1.26 µg/kg.
With `CCCCC1([C@H](O)/C=C/C2CCC(=O)[C@@H]2CCCCCC(=O)O)CCC1` (mixture of isomers) the ED50 (Cavia porcellus [1]; [7]) was 32 µg/kg, the ED50 (Cavia porcellus [4]; [7]) was 320 µg/kg and the ED50 (Cavia porcellus [2]) was 32 µg/kg.
`CCCCC1([C@H](O)/C=C/C2CCC(=O)[C@@H]2CCCCCCC(=O)O)CCC1` (mixture of isomers) gave an ED50 (Cavia porcellus [1]; [7]) of 2.4 µg/kg and an ED50 (Cavia porcellus [4]; Cavia porcellus, Hartley, iv) of 47.8 µg/kg.
Molecule `CCCCC1([C@@H](O)/C=C/C2CCC(=O)[C@@H]2CCCCSCC(=O)OCC)CCC1` (mixture of isomers) has an inhibition in vivo at 3.2 mg/kg (Cavia porcellus [6]) of less than 50%, an ED50 (Cavia porcellus [1]; [7]) greater than 672 µg/kg and an inhibition in vivo at 3.2 mg/kg (Cavia porcellus [3]) of less than 50%.
With `CCCCC1([C@@H](O)/C=C/C2CCC(=O)[C@@H]2CCCCCCCCC(=O)OCC)CCC1` (mixture of isomers) the inhibition in vivo at 3.2 mg/kg (Cavia porcellus [6]) was less than 50%, the inhibition in vivo at 3.2 mg/kg (Cavia porcellus [5]) was less than 50% and the inhibition in vivo at 3.2 mg/kg (Cavia porcellus [3]) was less than 50%.
Molecule `CCCCC1([C@H](O)/C=C/C2CCC(=O)[C@@H]2CCCCCCCCC(=O)OCC)CCC1` (mixture of isomers) has an ED50 (Cavia porcellus [1]; [7]) of 6210 µg/kg, an ED50 (Cavia porcellus [2]) of 4380 µg/kg and an inhibition in vivo at 3.2 mg/kg (Cavia porcellus [3]) of less than 50%.
In the case of `CCCCC1([C@@H](O)/C=C/C2CCC(=O)[C@@H]2CCCCCCC(=O)OCC)CCC1` (mixture of isomers), the ED50 (Cavia porcellus [1]; [7]) is reported as 32 µg/kg and the ED50 (Cavia porcellus [4]; [7]) is reported as 2.06 µg/kg.
For `CCCCC[C@H](O)/C=C/[C@H]1[C@H](O)CC(=O)[C@@H]1CCCCCCC(=O)O` [ALPROSTADIL], the inhibition (Canis familiaris) was “Active”, the ED50 (Cavia porcellus [1]; [7]) was 0.7 µg/kg and the ED50 (Cavia porcellus [4]) was 3.3 µg/kg. It also gave an ED50 (Cavia porcellus [2]) of 1.07 µg/kg.
